Test results as given in article PMC3371134 (Journal of Neurochemistry, 2012).
“Also recorded” adds a separate entry of the source.

Experiments:
[1] = tested on: calcineurin B (CnB); assay: Yeast two-hybrid; type: binding, mouse; details: LexA and VP16 fusions, lacZ reporter, X-gal
Summary of the method: (§1)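 Mouse coding sequences (from brain cDNA) were cloned as galactose-inducible LexA and VP16 fusions and co-transformed into S260 yeast, selected on glucose Trp−/Ura− plates. Colonies on filters were switched to galactose for induction, then assayed for lacZ with X-gal. Autoactivation was checked against LexA/VP16 control vectors. Blue within 1 h was scored positive; blue at 2–4 h was scored weak.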

[2] = tested on: centrin 2 (Cetn2); assay: Yeast two-hybrid; type: binding, mouse; details: LexA and VP16 fusions, lacZ reporter, X-gal
Summary of the method: as §1

[3] = tested on: calmodulin-like 4 (Calml4); assay: Yeast two-hybrid; type: binding, mouse; details: LexA and VP16 fusions, lacZ reporter, X-gal
Summary of the method: as §1

[4] = tested on: calneuron 1 (Caln1); assay: Yeast two-hybrid; type: binding, mouse; details: LexA and VP16 fusions, lacZ reporter, X-gal
Summary of the method: as §1

[5] = tested on: calmodulin-Sepharose; assay: CaM-Sepharose pulldown of Myc-tagged proteins expressed in COS-7 cells; type: binding
Summary of the method: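 Myc-tagged mouse constructs (from brain cDNA) were expressed in COS-7 cells, grown in DMEM/10% FBS at 37°C and transfected at 80% confluency with 3 μg plasmid. After 48 h, cells were lysed 30 min at 4°C in TX-buffer (50 mM Tris-HCl pH 6.9, 0.5% Triton X-100, protease inhibitors). Cleared lysate was incubated overnight at 4°C with CaM-Sepharose, then washed 3× and detected by SDS-PAGE/anti-Myc (9E10) western blot with ECL.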

B1: Pcp4l1: small neuronal IQ motif protein, 68 amino acids, full length (protein)
chain: MSELNTKTPPAANQASDPEEKGKPGSIKKAEEEEEIDIDLTAPETEKAALAIQGKFRRFQKRKKDSSS
modifications: left off: Myc, end not stated, kept
[1]
  interaction with CnB in Y2H: no binding was detected
[2]
  interaction with Cetn2 in Y2H: no binding was detected
[3]
  interaction with Calml4 in Y2H: no binding was detected
[4]
  interaction with Caln1 in Y2H: no binding was detected
[5]; 5mM CaCl2, TX-buffer pH 6.9, overnight at 4°C, anti-Myc western blot
  CaM-Sepharose pulldown, calcium-replete: binds weakly or not at all to CaM; also recorded: interacts poorly with CaM in both low and high calcium conditions
[5]; 5mM CaCl2 or 5mM EGTA, summary in Discussion
  calcium dependence of CaM binding / overall CaM binding: little or no binding in either calcium poor or replete conditions
[5]; 5mM EGTA, TX-buffer pH 6.9, overnight at 4°C, anti-Myc western blot
  CaM-Sepharose pulldown, calcium-poor: binds weakly or not at all to CaM; also recorded: interacts poorly with CaM in both low and high calcium conditions
